Test results reported in ChEMBL document CHEMBL3124922, “The antitumor agent PBT-1 directly targets HSP90 and hnRNP A2/B1 and inhibits lung adenocarcinoma growth and metastasis” (J Med Chem, 2014).
The source made the active and inactive calls.

Key:
[1] = biological target: T1, HSP90 and hnRNPA2/B1 (Homo sapiens, UniProt P08238+P22626); test: Inhibition of HSP90/hnRNPA2/B1 in human CL1-5 cells assessed as reduction of slug expression at 0.25 ug/ml up to 5 hrs by Western blotting analysis; format: cell-based
T1 sequence (P08238 whole entry, looked up): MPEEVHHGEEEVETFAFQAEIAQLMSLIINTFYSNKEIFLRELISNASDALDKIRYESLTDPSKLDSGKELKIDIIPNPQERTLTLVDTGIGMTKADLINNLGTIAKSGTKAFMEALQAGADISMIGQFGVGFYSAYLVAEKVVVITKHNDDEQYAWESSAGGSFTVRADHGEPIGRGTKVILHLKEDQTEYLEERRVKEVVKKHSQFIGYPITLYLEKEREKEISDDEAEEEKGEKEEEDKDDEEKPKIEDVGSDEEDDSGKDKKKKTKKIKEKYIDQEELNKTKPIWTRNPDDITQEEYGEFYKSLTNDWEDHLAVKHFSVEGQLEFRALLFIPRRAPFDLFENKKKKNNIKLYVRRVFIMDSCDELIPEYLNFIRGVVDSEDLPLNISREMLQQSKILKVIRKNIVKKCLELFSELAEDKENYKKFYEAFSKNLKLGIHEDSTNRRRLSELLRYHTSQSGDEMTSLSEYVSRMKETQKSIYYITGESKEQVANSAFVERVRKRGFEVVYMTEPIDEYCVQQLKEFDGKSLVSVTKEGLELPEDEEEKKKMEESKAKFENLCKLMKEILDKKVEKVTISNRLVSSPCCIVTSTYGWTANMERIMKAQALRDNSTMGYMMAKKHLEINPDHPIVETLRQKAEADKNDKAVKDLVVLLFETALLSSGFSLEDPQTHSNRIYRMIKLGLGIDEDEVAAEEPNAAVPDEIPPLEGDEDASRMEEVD
T1 sequence (P22626 whole entry, looked up): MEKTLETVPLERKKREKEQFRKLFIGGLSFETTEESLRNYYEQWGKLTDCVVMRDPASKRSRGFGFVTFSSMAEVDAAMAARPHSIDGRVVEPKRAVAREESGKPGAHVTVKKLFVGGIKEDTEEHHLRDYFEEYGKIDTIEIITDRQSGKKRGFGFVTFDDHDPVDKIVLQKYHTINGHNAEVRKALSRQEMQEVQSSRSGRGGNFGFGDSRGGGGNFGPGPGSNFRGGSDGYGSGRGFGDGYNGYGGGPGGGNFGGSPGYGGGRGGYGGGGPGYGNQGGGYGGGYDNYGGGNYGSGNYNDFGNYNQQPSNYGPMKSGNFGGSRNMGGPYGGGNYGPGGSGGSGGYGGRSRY
Procedure, shortened: (§1)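 CL1-5 or CL152 cells exposed to a range of concentrations for 5 h; Slug (and E-cadherin) detected by Western blot with β-actin as loading control; representative of three experiments.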

[2] = test system: CL1-5; test: Binding affinity to HSP70 in human CL1-5 cell lysate after 1 hr by affinity chromatographic analysis; format: cell-free
Procedure, shortened: (§2)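 CL1-5 lysate (10 mg protein; Tris pH 8.0 lysis buffer) held with or without 1 mM free ligand for 1 h, then loaded at 4 °C onto Sepharose 4B carrying the coupled ligand, with uncoupled beads as control. Washed with T buffer, eluted with 4 M urea/1 M NaCl; flow-through, wash and eluate probed by Western blot for HSP90, hnRNP A2/B1, HSP70 and β-actin.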

[3] = biological target: T1, HSP90 and hnRNPA2/B1; test: Binding affinity to HSP90/hnRNPA2/B1 in human CL1-5 cell lysate after 1 hr by affinity chromatographic analysis; format: cell-free; procedure, shortened: as §2
[4] = biological target: T1, HSP90 and hnRNPA2/B1; test: Inhibition of HSP90/hnRNPA2/B1 in human CL1-5 cells assessed as reduction of slug expression at >0.5 ug/ml after 24 hrs by Western blotting analysis; format: cell-based
[5] = biological target: T1, HSP90 and hnRNPA2/B1; test: Inhibition of HSP90/hnRNPA2/B1 in human CL1-5 cells; format: cell-based
[6] = biological target: T1, HSP90 and hnRNPA2/B1; test: Inhibition of HSP90/hnRNPA2/B1 in human PC9 cells assessed as reduction of slug expression at 0.5 ug/ml after 5 hrs by Western blotting analysis; format: cell-based; conditions: PC-9
[7] = biological target: T1, HSP90 and hnRNPA2/B1; test: Inhibition of HSP90/hnRNPA2/B1 in human CL152 cells assessed as upregulation of E-cadherin expression after 5 hrs by Western blotting analysis; format: cell-based
[8] = biological target: T1, HSP90 and hnRNPA2/B1; test: Inhibition of HSP90/hnRNPA2/B1 in human CL152 cells assessed as reduction of slug expression at 0.5 ug/ml after 5 hrs by Western blotting analysis; format: cell-based; procedure, shortened: as §1
[9] = biological target: T1, HSP90 and hnRNPA2/B1; test: Inhibition of HSP90/hnRNPA2/B1 in human CL1-5 cells assessed as upregulation of E-cadherin expression after 0.5 to 2 hrs by Western blotting analysis; format: cell-based
[10] = biological target: T1, HSP90 and hnRNPA2/B1; test: Inhibition of HSP90/hnRNPA2/B1 in human CL1-5 cells assessed as reduction of slug expression at >0.5 ug/ml up to 5 hrs by Western blotting analysis; format: cell-based; procedure, shortened: as §1
[11] = biological target: T1, HSP90 and hnRNPA2/B1; test: Inhibition of HSP90/hnRNPA2/B1 in human CL1-5 cells assessed as reduction of slug expression at 0.5 ug/ml after 2 hrs by Western blotting analysis; format: cell-based
Procedure, shortened: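 CL1-5 cells exposed to 0.5 μg/mL for 0.5, 1 or 2 h; Slug in cell extracts detected by Western blot with β-actin as loading control; representative of three experiments.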

[12] = test system: CL1-5; test: Reduction of filopodia formation in human CL1-5 cells at 0.1 to 0.75 ug/ml by immunofluorescence staining-based microscopic analysis; format: functional, cell-based
[13] = test system: CL1-5; test: Antiinvasive activity against human CL1-5 cells after 20 hrs by matrigel-coated transwell assay; format: functional, cell-based
Procedure, shortened: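 Transwell chambers (8 μm pores) coated with 5 μg/mL Matrigel; 2.5 × 10^4 cells seeded on top in medium with 10% NuSerum; after 20 h, cells reaching the lower side fixed in methanol, stained with 50 μg/mL propidium iodide and quantified by image analysis. Triplicate samples; mean ± SD of three independent experiments.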

[14] = test system: CL1-5; test: Antimigratory activity against human CL1-5 cells assessed as reduction of cell migration at 0.25 ug/ml after 1 to 12 hrs by wound healing assay relative to control; format: functional, cell-based
Procedure, shortened: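 Cells grown to near-confluence in 6 cm dishes, monolayer scratched with a pipet tip, debris washed off with PBS; incubated at 37 °C and photographed at 0, 4, 8 and 12 h. Cells migrating into the cell-free zone counted. Triplicate samples, at least three independent experiments, mean ± SD.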

[15] = test system: CL1-5; test: Antitumor activity against human CL1-5 cells xenografted in Balb/c nu/nu mouse assessed as subcutaneously implanted tumor growth inhibition at 10 mg/kg/day, ip administered 3 times per week measured 2 times per week for 28 days; format: functional, organism-based
Procedure, shortened: (§3)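 Six-week-old male BALB/c nu/nu mice (SPF) given 1 × 10^6 CL1-5 cells s.c. in the right flank; at 100 mm^3 tumor volume (5–8 days), six mice per group randomized to compound 10 mg/kg/day or vehicle i.p. three times weekly. Volume from calipers as 0.5W²L; tumor volume and body weight recorded twice weekly.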

[16] = test system: CL1-5; test: Antitumor activity against human CL1-5 cells xenografted in Balb/c nu/nu mouse assessed as orthotopic tumor growth inhibition at 10 mg/kg/day, ip administered 3 times per week measured 2 times per week for 28 days; format: functional, organism-based
Procedure, shortened: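 CL1-5 cells inoculated into the pleural cavity of 6-week-old BALB/c nu/nu mice (n = 6 per group); i.p. dosing with compound or DMSO vehicle three times weekly from day 5. At 28 days mice killed by CO2, organs formalin-fixed; tumor volume in excised lungs and metastatic nodule counts taken, mean ± SD of six mice.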

[17] = test system: Mus musculus; test: Toxicity in Balb/c nu/nu mouse xenografted with human CL1-5 cells at 10 mg/kg, ip qd administered 3 times per week measured 2 times per week for 28 days; format: organism-based; set-up: dose 10 mg/kg, route intraperitoneal; conditions: in vivo, 672 h; procedure, shortened: as §3

Cl.Cl.NCCOCCOCCOCCOc1ccc2c(CN3CCC(CO)CC3)cc3cc4c(cc3c2c1)OCO4
0.5 µg/mL: IC50 [5]
inactive: inhibition [1] | Activity [2]
active: Activity [3] | inhibition [4]

COc1ccc2c(CN3CCC(CO)CC3)cc3cc4c(cc3c2c1)OCO4
active: inhibition [6] | inhibition [7] Dose-dependent effect | inhibition [8] | inhibition [9] Dose-dependent effect | inhibition [10] | inhibition [11] | Activity [12] | Activity [13] Dose-dependent effect | Activity [14] | TGI [15] | TGI [16]
Non-toxic: Activity [17]
